Active and inactive are the calls of the source. The rule behind the calls is not given here.
How the values were obtained:
RAW264.7 [1] = assay: Antiinflammatory activity in mouse RAW264.7 cells assessed as inhibition of LPS-induced NO production at 200 uM after 24 hrs by Griess assay; format: functional, cell-based
Acetylcholinesterase = Acetylcholinesterase (Electrophorus electricus, UniProt O42275); assay: Inhibition of electric eel AChE using acetylthiocholine iodide as substrate measured every 13 secs by Ellman's method
Acetylcholinesterase, sequence (O42275 whole entry): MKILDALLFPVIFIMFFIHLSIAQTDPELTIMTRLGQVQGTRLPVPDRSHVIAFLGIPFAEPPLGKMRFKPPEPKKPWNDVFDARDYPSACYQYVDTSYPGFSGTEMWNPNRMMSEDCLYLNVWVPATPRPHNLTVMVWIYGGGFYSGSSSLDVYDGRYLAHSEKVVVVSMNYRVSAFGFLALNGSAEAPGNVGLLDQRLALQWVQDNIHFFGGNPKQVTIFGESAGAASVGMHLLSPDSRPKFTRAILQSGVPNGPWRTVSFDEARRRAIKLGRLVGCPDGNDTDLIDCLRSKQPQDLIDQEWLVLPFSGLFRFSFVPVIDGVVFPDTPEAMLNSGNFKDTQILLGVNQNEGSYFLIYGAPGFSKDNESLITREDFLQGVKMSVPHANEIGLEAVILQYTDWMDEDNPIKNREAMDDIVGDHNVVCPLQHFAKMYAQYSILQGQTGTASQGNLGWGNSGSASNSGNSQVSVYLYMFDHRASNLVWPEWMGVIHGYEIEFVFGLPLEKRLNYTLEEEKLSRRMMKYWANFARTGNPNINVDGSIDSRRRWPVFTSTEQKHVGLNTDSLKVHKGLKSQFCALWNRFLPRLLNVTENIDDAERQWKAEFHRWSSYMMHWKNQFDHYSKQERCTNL

RAW264.7 [2] = assay: Antiinflammatory activity in mouse RAW264.7 cells assessed as inhibition of LPS-induced NO production after 24 hrs by Griess assay; format: functional, cell-based; details: RAW264.7, 24 h
How it was run: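 LPS-stimulated RAW 264.7 mouse macrophages; compound inhibition of NO production measured, with dexamethasone as positive control. The protocol follows a previously described method.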

RAW264.7 [3] = assay: Cytotoxicity against mouse RAW264.7 cells at 200 uM; format: cell-based; details: raw264.7, 200 µM

SMILES	inhibition (RAW264.7 [1])	further results
COc1ccc2c3c1O[C@H]1C[C@@H](O)CC[C@@]31[C@@H](O)C[N+](C)([O-])C2 (stereo partly drawn)	inactive	–
CN1CC[C@@]23CC[C@H](O)C[C@@H]2Oc2c(O)ccc(c23)C1	inactive	–
CO[C@@H]1C=C[C@@]23c4cc5c(cc4C[N+]([O-])(CCc4ccc(O)cc4)[C@@H]2C(=O)N(C)[C@H]3C1)OCO5 (stereo partly drawn)	–	IC50 (Acetylcholinesterase): 75.3 µM; IC50 (RAW264.7 [2]): 7.5 µM; Activity (RAW264.7 [3]): Non-Toxic
CO[C@@H]1C=C[C@@]23c4cc5c(cc4C=N[C@@H]2C(=O)N(C)[C@H]3C1)OCO5	inactive	–
COc1ccc2c3c1O[C@H]1[C@@H](O)[C@@H](O)C=C[C@@]31[C@@H](O)CN(C)C2	inactive	–
CO[C@@H]1C=C[C@@]23c4cc5c(cc4CN(C)[C@@H]2C(=O)N(C)[C@H]3C1)OCO5	inactive	–
CN1CC[C@@]23C=C[C@H](O)C[C@@H]2Oc2c(O)ccc(c23)C1	inactive	–
CO[C@@H]1C=C[C@@]23c4cc5c(cc4CN(CCc4ccc(O)cc4)[C@@H]2C(=O)N(C)[C@H]3C1)OCO5	inactive	–
CC[C@H](C)CN1Cc2cc3c(cc2[C@@]24C=C[C@@H](OC)C[C@@H]2N(C)C(=O)[C@@H]14)OCO3	inactive	–
CO[C@@H]1C=C[C@@]23c4cc5c(cc4CN(CCc4ccccc4)[C@@H]2C(=O)N(C)[C@H]3C1)OCO5	–	IC50 (RAW264.7 [2]): 10.2 µM; Activity (RAW264.7 [3]): Non-Toxic
CO[C@@H]1C=C[C@@]23c4cc5c(cc4CN(CCc4c[nH]c6ccccc46)[C@@H]2C(=O)N(C)[C@H]3C1)OCO5	–	IC50 (Acetylcholinesterase): 111 µM; IC50 (RAW264.7 [2]): 18 µM; Activity (RAW264.7 [3]): Non-Toxic
COc1ccc2c3c1O[C@H]1C[C@@H](O)C=C[C@@]31CCN(C)C2	inactive	–
CO[C@@H]1C=C[C@@]23c4cc5c(cc4CN(CCCC(=O)O)[C@@H]2C(=O)N(C)[C@H]3C1)OCO5	–	IC50 (RAW264.7 [2]): 18.8 µM; Activity (RAW264.7 [3]): Non-Toxic
CO[C@@H]1C=C[C@@]2(C(=O)N(CCC(C)C)Cc3cc4c(cc32)OCO4)[C@@H](N(C)C=O)C1	–	IC50 (RAW264.7 [2]): 23.6 µM; Activity (RAW264.7 [3]): Non-Toxic
CO[C@@H]1C=C[C@@]23c4cc5c(cc4CN(CCC(C)C)[C@@H]2C(=O)N(C)[C@H]3C1)OCO5	inactive	–
COc1ccc2c3c1O[C@H]1C[C@@H](O)C=C[C@@]31[C@@H](O)CN(C)C2	inactive	–
CN1Cc2ccc(O)c3c2[C@@]2(CC[C@H](O)C[C@@H]2O3)[C@@H](O)C1	inactive	–
COc1ccc2c3c1O[C@H]1C[C@@H](O)CC[C@@]31CCN(C)C2	inactive	–
COc1ccc2c3c1O[C@H]1C[C@@H](O)CC[C@@]31[C@@H](O)CN(C)C2	inactive	–
CO[C@@H]1C=C[C@@]23c4cc5c(cc4C[N+]([O-])(CCC(C)C)[C@@H]2C(=O)N(C)[C@H]3C1)OCO5 (stereo partly drawn)	inactive	IC50 (Acetylcholinesterase): 57.3 µM
CCCCCCN1Cc2cc3c(cc2[C@@]24C=C[C@@H](OC)C[C@@H]2N(C)C(=O)[C@@H]14)OCO3	inactive	–
COc1ccc2c3c1O[C@H]1C[C@@H](O)C=C[C@@]31[C@@H](O)C[N+](C)([O-])C2 (stereo partly drawn)	inactive	–
CO[C@@H]1C=C[C@@]2(C(=O)N(C)Cc3cc4c(cc32)OCO4)[C@@H](N(C)C=O)C1	inactive	–
CN1Cc2ccc(O)c3c2[C@@]2(C=C[C@H](O)C[C@@H]2O3)[C@@H](O)C1	inactive	IC50 (Acetylcholinesterase): 169 µM
